Measured values collected from several papers.
Lines come from different studies, so protocols differ.
Target: MAP/microtubule affinity-regulating kinase 3 (MARK3, Homo sapiens, UniProt P27448)

SMILES	test	setting	remaining binding
Cc1cnc(Nc2ccc(C(=O)N3CCC(N4CCCC4)CC3)cc2)nc1-c1cc2ccccc2s1	binding, competition with immobilised ligand	1 µM	100%
CN(C)c1nccc(-c2cnn3ncccc23)n1	binding	1 µM	100%
O=C(c1ccc(Nc2nccc(-c3cc4ccccc4s3)n2)cc1)N1CCC(N2CCCC2)CC1	binding, competition with immobilised ligand	1 µM	100%
CNC(=O)[C@@H]1CC[C@@H](n2c(-c3ccc4cnccc4c3)nc3ccc(C(=O)NCc4cccc(C(N)=O)c4)cc32)C1	binding, competition with immobilised ligand	1 µM	59%
FC(F)(F)Oc1cccc(-c2cnc3ccc(-c4ccncc4)nn23)c1	cell-free assay, competition with immobilised ligand	5 µM	97%
O=C(c1ccc(Nc2ncc(Cl)c(-c3ccc(Cl)s3)n2)cc1)N1CCC(N2CCCC2)CC1	binding, competition with immobilised ligand	1 µM	100%
O=C(O)[C@H]1[C@H](Cn2nnc3ccccc3c2=O)CC[C@@H]1C(=O)c1ccc(OCCC2CCOCC2)cc1	cell-free assay, competition with immobilised ligand	1 µM	100%
C[C@@H]1CCN(c2nccc(-c3cnn4ncccc34)n2)C1	binding	1 µM	100%
C[C@@H]1CN(c2cc(-c3nn(C)c4ccc(OC5(C)CC5)cc34)ncn2)C[C@H](C)O1	cell-free assay, competition with immobilised ligand	1 µM	100%
COc1cnc(Nc2cccc(S(N)(=O)=O)c2)nc1N1CCN(c2ccccc2)C(=O)C1	binding, competition with immobilised ligand	1 µM	92%
c1cncc(-c2cccc(Nc3nccc(NC4CCCCC4)n3)c2)c1	binding, competition with immobilised ligand	10 µM	99%
N[C@H]1CCN(c2nccc(-c3cnn4ncccc34)n2)C1	binding	1 µM	57%
CC(=O)Nc1c(C(C)=O)c(=O)n(C)c2nc(-c3ccc(Cl)cc3Cl)c(-c3ccc(Cl)cc3)cc12	cell-free assay, competition with immobilised ligand	1 µM	100%
COc1ccnn2ncc(-c3ccnc(N(C)C)n3)c12	binding	1 µM	44%
COc1ncc2cc3ccccc3nc2c1C#N	cell-free assay, competition with immobilised ligand	5 µM	100%
C[C@@H]1CN(c2ccc3ncc(-c4ccc5[nH]nc(C6CC6)c5c4)n3n2)C[C@H](C)O1	binding, competition with immobilised ligand	0.5 µM	100%
Cc1noc([C@H]2C[C@@H](c3ccc(C(F)(F)F)cc3)CN(C(=O)N3CCS(=O)(=O)C3)C2)n1	cell-free assay, competition with immobilised ligand	1 µM	100%
CC1CCCN1c1nccc(-c2cnn3ncccc23)n1 (stereo not drawn)	binding	1 µM	100%
C[C@H](c1cccc(C#N)c1)n1cc(Cl)cc(C(N)=O)c1=N	cell-free assay, competition with immobilised ligand	1 µM	100%
CC(C)(C)c1ccc(-c2nc(CBr)nn2-c2cccc(O)c2)cc1	cell-free assay, competition with immobilised ligand	10 µM	85%
CO[C@H]1CC[C@H](CNc2ccc(S(=O)(=O)NC(=O)c3ccc(N4CCN(CC5=C(c6ccc(Cl)cc6)CC(C)(C)CC5)CC4)cc3Oc3cnc4[nH]ccc4c3)cc2[N+](=O)[O-])CC1	cell-free assay, competition with immobilised ligand	1 µM	96%
O=C(NCC1CCOCC1)c1n[nH]cc1NC(=O)c1c(F)cccc1F	binding, competition with immobilised ligand	1 µM	100%
CN(C)C(=O)Cn1cc(-c2nc([C@@](C)(c3ccc(-c4cnc(N)nc4)cc3)C3CC3)no2)cn1	cell-free assay, competition with immobilised ligand	1 µM	99%
c1cnn2ncc(-c3ccnc(N4CCC45COC5)n3)c2c1	binding	1 µM	100%
